# S100A4 MyoIIA – inhibitors of S100A4-myosin IIA peptide binding, primary screen, biochemical, fluorescence polarization, TAMRA-MyoIIA peptide; Protein S100-A4 (Homo sapiens), P26447; inhibition, % at 10.7 µM; 360,000 compounds, 0.14% hits;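 active = mean inhibition of at least 70% across replicates, with every replicate also reaching that level; inconclusive = mean inhibition reaches 70% but some replicates fall short; inactive = mean inhibition below 70%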
# Target sequence (P26447 whole entry, looked up): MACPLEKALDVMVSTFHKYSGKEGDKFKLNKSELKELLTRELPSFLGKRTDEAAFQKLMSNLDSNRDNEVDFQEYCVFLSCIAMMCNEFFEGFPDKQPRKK
#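 Assay system: human S100A4 monomer with TAMRA-labelled myosin IIA peptide / Buffer or medium: Calcium-containing HEPES buffer, pH 7.2 / Reagent: TAMRA-labelled myosin IIA heavy-chain peptide probe, 5 nM / Compound: one dose per compound / Timing: polarization read 5 min after assay mix addition, stable 5–60 min / Benchmarks: neutral control DMSO, positive control TFP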
# Statin myotox sup – suppressors of statin myotoxicity in C2C12 myotubes, primary screen, cell-based, single point, plate reader | rescue of ATP level, % at 7.49 µM | 330,000 compounds, 0.78% hits | C2C12 myotubes + simvastatin, ATP luminescence, 48 h; scaled: DMSO 0, geranylgeraniol control 100;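 active = mean ATP rescue above about 67%, or every replicate alone reaching that limit, limit read from the data, passing the limit was not always enough; inconclusive = no clear call, values can overlap the other calls; inactive = mean under the limit and some replicate under it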;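 also: myotubes were challenged with 10 µM simvastatin during compound exposure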
# SIRT5 inh – SIRT5 desuccinylase inhibitors, primary screen, biochemical, fluorescence imaging, single point, set 5 | NAD-dependent protein deacylase sirtuin-5, mitochondrial (Homo sapiens), Q9NXA8 | AID 652115, 2013 | 330,000 compounds, 1.1% hits | Purified SirT5, succinyl-peptide AMC, trypsin-coupled fluorescence | inhibition, % at 15 µM; in the data active = inhibition above about 15%; inconclusive = no clear call, values can overlap the other calls
# Target sequence (Q9NXA8 whole entry, looked up): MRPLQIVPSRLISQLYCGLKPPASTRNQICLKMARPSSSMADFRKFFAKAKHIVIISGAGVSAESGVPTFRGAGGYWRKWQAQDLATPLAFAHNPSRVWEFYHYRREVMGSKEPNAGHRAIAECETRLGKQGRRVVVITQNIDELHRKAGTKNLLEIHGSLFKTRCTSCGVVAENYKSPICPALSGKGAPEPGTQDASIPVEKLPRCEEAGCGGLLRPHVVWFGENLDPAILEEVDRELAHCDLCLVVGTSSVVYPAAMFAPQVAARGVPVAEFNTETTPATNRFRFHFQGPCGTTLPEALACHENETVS
# PGC1a acetyl inh – inhibitors of PGC1a acetylation signal, primary screen, cell-based, U2OS, AlphaScreen, inhibitor mode. inhibition, % at 15.6 µM. AID 651687, 2012. 350,000 compounds, 0.17% hits. AlphaScreen anti-acetyl-lysine; with virally co-expressed GCN5 acetyltransferase;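 active = every replicate shows inhibition of at least 40%; inconclusive = mean inhibition at least 40% but some replicate below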;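 also: 0% = neutral control wells and 100% = positive control wells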
# DENV2 CPE rescue – inhibitors of DENV2 cytopathic effect, primary screen, cell-based, plate reader, single concentration. DENV2-infected cells, cytopathic effect rescue. CPE inhibition, % at 9.99 µM. 350,000 compounds, 1.7% hits; in the data active = CPE inhibition above about 20%, passing the limit was not always enough; inconclusive = no clear call, values can overlap the other calls; tested in BHK-21 cells;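 also: 0% = median of neutral control wells and 100% = median of positive control wells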
# * hit, by the source's call; ? = inconclusive; . = no result given; ! = not active in a repeat. An excerpt weighted towards active compounds, which were near 2.9% of everything screened.
SMILES,S100A4 MyoIIA,Statin myotox sup,SIRT5 inh,PGC1a acetyl inh,DENV2 CPE rescue
COc1cc(/C=C(/C(=O)c2cccs2)c2nc3ccccc3[nH]2)ccc1O,.,7,.,-11,.
Cc1ccc(-c2nnn(CC(=O)N(CCO)C(C(=O)NC3CCCCC3)c3ccncc3)n2)o1 (centres undefined),0,.,-4,-3,13
O=C(Nc1ccc(S(=O)(=O)NC2=NCCCCC2)cc1)c1ccc([N+](=O)[O-])s1,-3,86*,-1,-43,4
C[C@H]1CN([C@@H](C)CO)S(=O)(=O)c2ccc(-c3cccc(F)c3)cc2O[C@H]1CN(C)S(C)(=O)=O,4,11,1,0,-8
O=[N+]([O-])c1ccc(OCCCCCN2CCOCC2)cc1,-1,-6,0,-3,26*
C[C@H]1CCCCO[C@H](CN(C)S(=O)(=O)c2ccccc2)[C@@H](C)CN([C@@H](C)CO)C(=O)c2cc(N(C)C)ccc2O1,7,-23,0,0,-11
Cc1c(C(=O)OC(C)C)sc(N)c1C(=O)OC(C)C,0,.,2,.,48*
COC(=O)N/N=C/c1cn(Cc2ccc(Cl)cc2Cl)c2ccccc12,-3,.,20*,-2,?
COc1ccccc1-c1ccc2c(c1)O[C@@H](CN(C)S(=O)(=O)c1ccccc1)[C@H](C)CN([C@@H](C)CO)S2(=O)=O,3,-66,20*,1,-3
COc1ccc(-n2c(COc3cccc4ccccc34)nnc2SCC#N)cc1,.,-5,.,-9,.
CCCc1nn2c(=O)cc(CSCC(=O)Nc3ccc(C)cc3)nc2s1,-5,2,36*,4,9
COCCNC(=O)CCc1c(C)nc2c(c(C)nn2-c2ccc(C)c(C)c2)c1C,-7,-8,-8,78*,16
C[C@H]1CN([C@@H](C)CO)C(=O)c2cc(C#CC3CCCCC3)cnc2O[C@@H]1CN(C)C(=O)Nc1ccccc1,2,2,15*,5,-5
Cn1c(SCc2nc(-c3ccc(Cl)cc3)no2)nnc1-c1cccs1,-1,84*,33*,6,.
CC(C)CC#Cc1cnc2c(c1)C(=O)N([C@@H](C)CO)C[C@@H](C)[C@@H](CN(C)C(=O)Cc1ccncc1)O2,-9,6,-2,-16,28*
O=C(C[C@@H]1C[C@@H]2c3cc(NC(=O)NC4CCCCC4)ccc3O[C@@H]2[C@H](CO)O1)NCc1ccncc1,-101,3,-4,-2,15
C[C@@H]1CN([C@H](C)CO)C(=O)Cc2cc(NS(=O)(=O)c3ccc(Cl)cc3)ccc2O[C@@H]1CN(C)Cc1ccc(C(F)(F)F)cc1,23,?,-3,-14,-11
Cc1ccccc1S(=O)(=O)N1C[C@@H](O)COC[C@@H]2O[C@@H](CC(=O)NCCc3ccccc3)CC[C@H]21,-8,-7,-4,4,-5
CCOC(=O)N1CCN(C2CC(=O)N(c3ccc(C)cc3)C2=O)CC1 (centres undefined),.,.,.,15,.
C[C@@H]1CCCCO[C@H](CN(C)S(=O)(=O)c2ccccc2)[C@@H](C)CN([C@@H](C)CO)C(=O)c2cc(NS(=O)(=O)c3ccc(F)cc3)ccc2O1,-12,.,6,-1,25*
Cc1ccc(S(=O)(=O)N(Cc2ccccc2)Cc2ccco2)cc1,.,-18,.,-46,.
CCC(=O)N1CC2(CN(C(=O)Cc3ccccc3)C2)c2c(n(C)c3cc(OC)ccc23)[C@H]1CO,1,.,6,.,-4
O=c1[nH]c2cc(Cl)c(Br)cc2o1,-3,-1,-2,0,157*
CO[C@@H]1CN(C)C(=O)c2ccc(NC(=O)Nc3ccccc3)cc2OC[C@H](C)N(C(C)=O)C[C@@H]1C,-3,-14,4,.,-2
Cc1ccc(S(=O)(=O)N(C)c2ccc(C(=O)O)cc2)cc1,.,125*,.,-3,.
SMILES,S100A4 MyoIIA,Statin myotox sup,SIRT5 inh,PGC1a acetyl inh,DENV2 CPE rescue
C[C@@H]1CN([C@H](C)CO)C(=O)Cc2cc(NS(=O)(=O)c3cccs3)ccc2O[C@H]1CN(C)CC1CCCCC1,-2,23,4,7,1
Cc1noc(C)c1NC(=O)N(C)C[C@@H]1OCCCC[C@@H](C)Oc2ccc(NC(=O)Nc3cccc4ccccc34)cc2C(=O)N([C@@H](C)CO)C[C@@H]1C,-6,.,.,6,38*
CCCCNC(=O)C[C@H]1C[C@@]2(C(=O)OC)C(=C[C@H](COCc3ccccc3)O[C@@H]2C)N(CCC2=CCCCC2)C1=O,4,.,.,.,1
C[C@@H]1CN([C@@H](C)CO)C(=O)Cc2cc(NC(=O)CCCCCC(=O)Nc3ccccc3N)ccc2O[C@H]1CN(C)CC1CC1,3,.,1,9,21*
C[C@H]1CN([C@@H](C)CO)S(=O)(=O)c2ccc(-c3cncnc3)cc2O[C@H]1CN(C)Cc1ccccn1,3,33,-0.3*,2,-5
O=C(c1ccccc1)N1CC[C@@H]2[C@@H](CO)Nc3ccc(-c4ccccc4F)cc3[C@@H]21,19,16,1,0,33*
C=CCNC(=O)COC(=O)/C=C/c1cccs1,3,-2,4,2,0
C[C@H](CO)N1C[C@H](C)[C@H](CN(C)Cc2ccc(C(=O)O)cc2)Oc2ccc(NC(=O)Cc3cn(C)c4ccccc34)cc2C1=O,-3,-5,-4,10,70*
COC(=O)[C@]1(Sc2ccc(OC)cc2)CC(=O)N[C@@H]1c1ccccc1,-3,.,-4,.,72*
C[C@H]1CN([C@@H](C)CO)C(=O)c2cccc(NS(C)(=O)=O)c2O[C@@H]1CN(C)CC1CC1,3,12,3,5,-8
COc1ccc(NC(=O)CN2CCOCC2)cc1S(=O)(=O)N1CCCCC1,-3,-3,0,-7,2
O=C(CCN1CCCCC1)NCC[C@H]1CC[C@H](NC(=O)C2CCCC2)[C@@H](CO)O1,45,-3,1,3,-6
C[C@@H]1CN([C@H](C)CO)C(=O)Cc2cc(NC(=O)Nc3ccc(C(F)(F)F)cc3)ccc2O[C@@H]1CN(C)S(=O)(=O)c1cccs1,-10,-80,0,-1,27*
c1ccc(C(c2ccccc2)N2CCN(Cc3nnnn3C3CCCC3)CC2)cc1,.,77*,.,4,.
Cc1ccccc1NC(=S)NC1CCCC1,-1,-2,-1,.,0
COc1cccc(-c2csc(N3CCN(C(=O)Nc4ccccc4OC)CC3)n2)c1,0,77*,1,1,3
C[C@@H]1CCCCO[C@H](CN(C)C(=O)Nc2ccc(F)cc2)[C@H](C)CN([C@H](C)CO)C(=O)c2cc(NS(=O)(=O)c3ccc(F)cc3)ccc2O1,.,.,.,0,16
C[C@@H]1CN([C@H](C)CO)C(=O)c2cc(N(C)C)ccc2O[C@@H](C)CCCCO[C@H]1CN(C)C(=O)Nc1cccc2ccccc12,-5,34,0,-23,13

# Compound activity from PubChem.
